The inhibition is the percentage by which the read-out fell short of the control.

The source made the active and inactive calls. The rule behind the calls is not given here.

For experiment [1], the target named is T1, Nucleotide-binding oligomerization domain-containing protein 2 (Homo sapiens, UniProt Q9HC29). Briefly: Inhibition of human NOD2 expressed in HEK293 cells assessed as suppression of MDP-stimulated p38 phosphorylation preincubated for 1 hr followed by MDP stimulation measured after 1 hr by Western blot analysis. (In western blotting, separated proteins are transferred to a membrane and probed.)

Experiment [2] deals with T1, Nucleotide-binding oligomerization domain-containing protein 2. Description: Inhibition of human NOD2 expressed in HEK293 cells assessed as suppression of MDP-stimulated RIP2 phosphorylation preincubated for 1 hr followed by MDP stimulation measured after 1 hr by Western blot analysis.
Experiment [3] relates to Lewis lung carcinoma cell line. Description: Potentiation of paclitaxel-mediated antitumor activity against mouse LLC cells implanted in C57BL/6 mouse assessed as tumor weight inhibition at 20 mg/kg, iv administered daily measured 11 days after tumor implantation (reference value: 34.54 %). The experiment is classed as functional. The note with it: 264 h, read-out: TGI.

Experiment [4] deals with T1, Nucleotide-binding oligomerization domain-containing protein 2. Briefly: Antagonist activity at human NOD2 expressed in HEK-Blue cells assessed as inhibition of MDP-stimulated cell activation at 10 uM preincubated for 3 hrs followed by MDP addition measured after 20 hrs by SEAP reporter gene assay. The experiment is classed as cell-based. In outline:
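HEK-Blue hNOD1 or hNOD2 cells preincubated with compound 3 h, then stimulated 20 h with C12-iE-DAP 50 ng/mL (NOD1) or MDP 100 ng/mL (NOD2); SEAP in supernatant quantified. Primary screen at 10 μM, hits repeated in triplicate; IC50 from dose-response, mean ± SD (n = 3), only for compounds reaching ≥50% inhibition at the screening concentration.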
In general terms: In a reporter assay the amount or activity of a reporter protein is the signal.

The target in experiment [5] is Receptor-interacting serine/threonine-protein kinase 2 (Homo sapiens) (UniProt O43353). Briefly: Inhibition of recombinant human N-terminal GST tagged RIPK2 (1 to 299 residues) expressed in baculovirus infected Sf9 insect cells assessed as decrease in MBP phosphorylation at 10 uM preincubated with compound followed by ATP addition measured after 60 mins by ADP-Glo assay. Background: In ADP-Glo the light output rises with the ADP produced.

The target of experiment [6] is T2, Nucleotide-binding oligomerization domain-containing protein 1 (Homo sapiens) (UniProt Q9Y239).
T2 sequence (whole entry): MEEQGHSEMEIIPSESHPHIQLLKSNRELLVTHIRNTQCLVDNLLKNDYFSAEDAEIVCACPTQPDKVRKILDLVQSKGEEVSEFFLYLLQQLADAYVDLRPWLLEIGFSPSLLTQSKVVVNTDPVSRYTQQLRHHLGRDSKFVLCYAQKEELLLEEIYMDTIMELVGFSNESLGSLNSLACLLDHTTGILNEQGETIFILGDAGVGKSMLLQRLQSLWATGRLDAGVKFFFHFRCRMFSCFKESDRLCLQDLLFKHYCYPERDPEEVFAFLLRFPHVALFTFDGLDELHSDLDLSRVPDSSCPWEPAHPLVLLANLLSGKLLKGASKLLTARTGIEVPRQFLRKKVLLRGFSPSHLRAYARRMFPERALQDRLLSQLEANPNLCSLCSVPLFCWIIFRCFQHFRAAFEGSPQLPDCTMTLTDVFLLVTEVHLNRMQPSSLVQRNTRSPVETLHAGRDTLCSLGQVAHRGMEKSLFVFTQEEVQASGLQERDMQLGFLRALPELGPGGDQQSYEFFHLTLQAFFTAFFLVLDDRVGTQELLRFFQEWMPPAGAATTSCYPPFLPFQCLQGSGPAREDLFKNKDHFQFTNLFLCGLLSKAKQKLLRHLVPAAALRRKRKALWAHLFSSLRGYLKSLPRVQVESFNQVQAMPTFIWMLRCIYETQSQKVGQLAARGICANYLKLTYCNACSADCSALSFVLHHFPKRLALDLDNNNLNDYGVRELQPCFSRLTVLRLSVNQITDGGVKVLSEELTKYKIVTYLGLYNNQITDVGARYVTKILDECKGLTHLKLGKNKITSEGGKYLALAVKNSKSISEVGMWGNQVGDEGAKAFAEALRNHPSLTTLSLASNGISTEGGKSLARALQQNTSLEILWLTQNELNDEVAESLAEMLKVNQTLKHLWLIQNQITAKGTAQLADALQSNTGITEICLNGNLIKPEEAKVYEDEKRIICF
Briefly: Inhibition of NOD1 in human PBMC-derived macrophages assessed as reduction in C12-iE-DAP-stimulated TNFalpha mRNA expression preincubated for 1 hr followed by C12-iE-DAP stimulation for 90 mins by RT-qPCR analysis. In outline: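 Human CD14+ monocytes from donor PBMC, differentiated 7 days with M-CSF 20 ng/mL to macrophages; 1.0 × 10^6 cells pretreated 1 h with compound (final 0.1% DMSO), then C12-iE-DAP 500 ng/mL or MDP 5 μg/mL for 90 min. IL-6/TNF-α mRNA by qRT-PCR, normalized to GAPDH; stimulated response set to 100%.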

In experiment [7] the target is T1, Nucleotide-binding oligomerization domain-containing protein 2. Description: Inhibition of NOD2 in human PBMC-derived macrophages assessed as reduction in MDP-stimulated p38 phosphorylation at 1 to 10 uM preincubated for 1 hr followed by MDP stimulation for 1 hr by Western blot analysis.
Experiment [8] shares this target. Briefly: Inhibition of NOD2 in human PBMC-derived macrophages assessed as reduction in MDP-stimulated JNK phosphorylation at 1 to 10 uM preincubated for 1 hr followed by MDP stimulation for 1 hr by Western blot analysis.
For experiment [9] the target is unchanged. Description: Inhibition of human NOD2 expressed in HEK293 cells assessed as suppression of MDP-stimulated JNK phosphorylation preincubated for 1 hr followed by MDP stimulation measured after 1 hr by Western blot analysis.
Experiment [10] has as its target T2, Nucleotide-binding oligomerization domain-containing protein 1 (Homo sapiens). Briefly: Inhibition of NOD1 in human THP1 cells assessed as suppression of C12-iE-DAP-stimulated RIP2 phosphorylation at 1 to 10 uM preincubated for 1 hr followed by C12-iE-DAP stimulation after 45 mins by Western blot analysis. The class given is cell-based. In outline:
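PMA (20 ng/mL, 48 h)-differentiated THP1 macrophages rested 24 h in PMA-free medium, serum-starved (0.1% FBS) overnight, pretreated 1 h with compound, stimulated 45 min with C12-iE-DAP 50 ng/mL. Lysates run on 8% SDS-PAGE, immunoblotted for phospho and total RIP2, p38, JNK, ERK and IκBα.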

For experiment [11] the target is unchanged. Briefly: Inhibition of NOD1 in human PBMC-derived macrophages assessed as reduction of C12-iE-DAP-mediated decrease in IkBalpha levels at 1 to 10 uM preincubated for 1 hr followed by C12-iE-DAP stimulation for 45 mins by Western blot analysis.
Experiment [12] concerns the target Tumor necrosis factor (Homo sapiens) (UniProt P01375). Description: Inhibition of recombinant human TNFalpha expressed in HEK-Blue cells assessed as reduction in SEAP release preincubated for 3 hrs measured after 20 hrs by spectrophotometric analysis. The experiment is classed as cell-based.

T1 sequence (Q9HC29 whole entry, the tested form may be a part): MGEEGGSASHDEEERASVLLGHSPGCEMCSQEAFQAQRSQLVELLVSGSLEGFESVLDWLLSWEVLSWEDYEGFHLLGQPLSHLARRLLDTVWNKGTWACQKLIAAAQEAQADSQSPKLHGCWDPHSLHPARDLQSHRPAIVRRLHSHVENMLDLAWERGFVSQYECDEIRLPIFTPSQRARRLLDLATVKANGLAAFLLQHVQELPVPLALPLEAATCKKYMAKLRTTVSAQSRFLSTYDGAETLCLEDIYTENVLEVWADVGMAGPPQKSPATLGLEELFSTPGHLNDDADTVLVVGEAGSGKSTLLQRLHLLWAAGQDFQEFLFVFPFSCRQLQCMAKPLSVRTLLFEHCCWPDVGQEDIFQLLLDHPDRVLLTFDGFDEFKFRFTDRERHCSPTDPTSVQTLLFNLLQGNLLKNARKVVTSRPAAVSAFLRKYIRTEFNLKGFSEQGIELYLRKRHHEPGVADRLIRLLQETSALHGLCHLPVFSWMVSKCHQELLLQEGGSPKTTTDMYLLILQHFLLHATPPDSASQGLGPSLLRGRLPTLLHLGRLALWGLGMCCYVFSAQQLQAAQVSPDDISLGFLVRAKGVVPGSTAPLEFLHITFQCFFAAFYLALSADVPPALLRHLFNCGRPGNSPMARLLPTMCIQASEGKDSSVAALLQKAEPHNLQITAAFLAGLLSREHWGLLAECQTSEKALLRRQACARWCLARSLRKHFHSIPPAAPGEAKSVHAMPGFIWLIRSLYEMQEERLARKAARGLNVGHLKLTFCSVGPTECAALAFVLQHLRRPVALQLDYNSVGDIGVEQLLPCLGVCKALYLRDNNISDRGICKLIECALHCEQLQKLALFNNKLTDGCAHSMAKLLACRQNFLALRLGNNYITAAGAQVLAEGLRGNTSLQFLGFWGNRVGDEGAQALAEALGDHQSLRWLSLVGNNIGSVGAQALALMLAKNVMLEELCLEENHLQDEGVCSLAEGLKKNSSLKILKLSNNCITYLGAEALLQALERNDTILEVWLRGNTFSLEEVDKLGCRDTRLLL
Tumor necrosis factor (Homo sapiens), sequence (P01375 whole entry): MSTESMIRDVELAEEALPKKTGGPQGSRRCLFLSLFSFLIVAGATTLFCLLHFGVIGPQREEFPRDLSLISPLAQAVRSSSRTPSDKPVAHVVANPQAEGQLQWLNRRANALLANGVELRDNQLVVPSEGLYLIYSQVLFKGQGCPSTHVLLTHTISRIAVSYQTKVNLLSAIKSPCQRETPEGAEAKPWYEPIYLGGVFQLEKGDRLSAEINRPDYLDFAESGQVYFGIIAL
Receptor-interacting serine/threonine-protein kinase 2 (Homo sapiens), sequence (O43353 whole entry, the tested form may be a part): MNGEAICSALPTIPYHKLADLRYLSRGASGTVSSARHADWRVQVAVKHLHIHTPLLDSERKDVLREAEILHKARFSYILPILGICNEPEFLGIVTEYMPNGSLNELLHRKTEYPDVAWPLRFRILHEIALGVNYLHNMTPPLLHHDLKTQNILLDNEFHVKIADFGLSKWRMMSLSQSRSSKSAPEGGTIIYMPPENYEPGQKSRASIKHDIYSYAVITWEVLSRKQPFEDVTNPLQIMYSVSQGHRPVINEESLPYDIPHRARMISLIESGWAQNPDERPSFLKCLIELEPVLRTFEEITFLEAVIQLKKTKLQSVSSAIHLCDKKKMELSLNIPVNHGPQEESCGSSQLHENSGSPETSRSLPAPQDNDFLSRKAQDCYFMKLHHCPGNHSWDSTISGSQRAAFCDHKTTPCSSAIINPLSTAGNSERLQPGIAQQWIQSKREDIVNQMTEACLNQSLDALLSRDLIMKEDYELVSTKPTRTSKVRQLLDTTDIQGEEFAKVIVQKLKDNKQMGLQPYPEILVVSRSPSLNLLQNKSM

Regarding `CCCNC(=O)CC[C@H]1NC(=O)c2cc(Oc3cccc(N(C)C)c3)c(NC(=O)COCc3ccccc3)cc2NC1=O`, the inhibition entry in experiment [1] is “Dose-dependent effect”; in experiment [2], “Dose-dependent effect”; in [4] it was 80.4%; in experiment [6], “Dose-dependent effect”; in [9] it was “Dose-dependent effect”. In addition, the inhibition in vivo at 20 mg/kg in [3] turned out to be 67.3%. The inhibition result in experiment [5] and in experiment [12] was “inactive” each time. In addition, the inhibition entry in experiment [7], in experiment [8], in experiment [10] and in experiment [11] was “Active” throughout.

The values above are taken from ChEMBL document CHEMBL4014339, “Discovery of 1,4-Benzodiazepine-2,5-dione (BZD) Derivatives as Dual Nucleotide Binding Oligomerization Domain Containing 1/2 (NOD1/NOD2) Antagonists Sensitizing Paclitaxel (PTX) To Suppress Lewis Lung Carcinoma (LLC) Growth in Vivo” (J Med Chem, 2017).
